# This sample holds only a part of the variants without activity.
# B1: tRNA (parent)
# chain: GUUCCGUUGGCGUAAUGGUAACGCGUCUCCCUCCUAAGGAGAAGACUGCGGGUUCGAGUCCCGUACGGAACG
# Variants of: B1
# Experiment: yeast fitness relative to wild type (ratio to wild type); higher = fitter; tRNA-Arg(CCU), competitive growth, 37 C, YPD
# Procedure, shortened: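 Gene amplicons from the start population and from each of six end populations were read by 100-nucleotide paired-end sequencing. Those end populations came from pooled Saccharomyces cerevisiae strains carrying tRNA-Arg(CCU) gene variants at the native locus, competed in YPD at 37°C for 24 hours. Fitness relative to wild type was worked out from changes in genotype frequencies. Genotypes needed ≥ 100 starting reads, and estimates < 0.5 were set to 0.5.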
row,Variant,yeast fitness
1,GUUCCGUUGCCGUAAUGGUAACGCGUCGCCCUGCUAAGGAGAAGACUGUGGGUUCGAGUCCCGUACGGAACG [G10C U28G C33G C49U],≤ 0.5
2,GUUCCGUUGCCGUAAUGGUAACGCGUCGCCCUGCUAAGGAGAAGACUGUGGGUUCGAGUCCCGUACGGUACG [G10C U28G C33G C49U A69U],≤ 0.5
3,GUUCCGUUGCCGUAAUGGUAACGCGUCGCCCUCCUAAGAAGAAGACUGAGGGUUUGAGUCCCGUACGGAACG [G10C U28G G39A C49A C55U],≤ 0.5
4,GUUCCGUUGCCGUAAUGGUAACGCGUCUCCCACCUGAGGAGAAGACUGCGGGUUCGAGUCCCGUACGGAACG [G10C U32A A36G],≤ 0.5
5,GUUCCGUUGCCGUAAUGGUAACGCGUCUCCCACCUAAGGAGACGACUGAGGGUUCGAGUCCCGUACGGAACG [G10C U32A A43C C49A],≤ 0.5
6,GUUCCGUUGCCGUAAUGGUAACGCGUCUCCCACCUAAGGAGAAGACUGCGGGUUCGAGUCGCGUACGGAUCG [G10C U32A C61G A70U],≤ 0.5
7,GUUCCGUUGCCGUAAUGGUAACGCGUCUCCCACCUAACGAGAAGACUGCGGGUUCGAGUCCCGCACGGAACG [G10C U32A G38C U64C],≤ 0.5
8,GUUCCGUUGCCGUAAUGGUAACGCGUCUCCCCCCUAAGGAGCAGACUGCGGGUUCGAGUCCCGUACGGAACG [G10C U32C A42C],≤ 0.5
9,GUUCCGUUGCCGUAAUGGUAACGCGUCUCCCCCCUAAGGAGCAGACUGCGGGUUCGAGUCCCGUACGCAACG [G10C U32C A42C G68C],≤ 0.5
10,GUUCCGUUGCCGUAAUGGUAACGCGUCUCCCCACUAAGGAGAAGUCUGCGGGUUCGAGUCCCGUACGGAACG [G10C U32C C33A A45U],≤ 0.5
11,GUUCCGUUGCCGUAAUGGUAACGCGUCUCCCUCCAAUGGAGAGGACUGCGGGUUCGAGUCCCGUACGGAACG [G10C U35A A37U A43G],≤ 0.5
12,GUUCCGUUGCCGUAAUGGUAACGCGUCUCCCUCCGAAGGAGACGACCGCGGGUUUGAGUCCCGUACGGAACG [G10C U35G A43C U47C C55U],≤ 0.5
13,GUUCCGUUGCCGUAAUGGUAACGCGUCUCCCUCCGAAGGAGAAGACUGCGGGUUCGAGUCCCGUACGGCACG [G10C U35G A69C],≤ 0.5
14,GUUCCGUUGCCGUAAUGGUAACGCGUCUCCCUCCGAAGGAGAAGACUGCGGGUUCGAGUCCGGUACGGAACG [G10C U35G C62G],0.52
15,GUUCCGUUGCCGUAAUGGUAACGCGUCUCCCUCCGAAGGAGAAGACUGCGGGUUCGAGUCCCGUAUGGAACG [G10C U35G C66U],≤ 0.5
16,GUUCCGUUGCCGUAAUGGUAACGCGUCUCCCUCCUAAGGAGAAGACAGCGGGUUCGCGUCCCGUACGGAACG [G10C U47A A57C],≤ 0.5
17,GUUCCGUUGCCGUAAUGGUAACGCGUCUCCCUCCUAAGGAGAAGACUGCGGGAUCGAGUCCCGUAUGGAACG [G10C U53A C66U],≤ 0.5
18,GUUCCGUUGCCGUAAUGGUAACGCGUCUCCCUCCUAAGGAGAAGACUGCGGGUACGAGUCCCGUACGGAACG [G10C U54A],≤ 0.5
19,GUUCCGUUGCCGUAAUGGUAACGCGUCUCCCUCCUAAGGAGAAGACUGCGGGUGCGAGUCCCGUACGGAACG [G10C U54G],≤ 0.5

row,Variant,yeast fitness
1,GUUCCGUUGCCGUAAUGGUAACGCGUCUCCCUCCUAAGGAGAAGACUGCGGGUUCGAGUCCCGCACGGAACG [G10C U64C],0.618
2,GUUCCGUUGUCGUUAUGGUAACGCGUCUCCCUCCUAAGGAGAAGACUGCGGGUUCGAGUCCCGUACGGAACG [G10U A14U],≤ 0.5
3,GUUCCGUUGUCGUUAUGGUAACGCGUCUCCCUCCUAAGGAGAACACUGCGGGUUCGAGUCCCGUACGGAACG [G10U A14U G44C],0.646
4,GUUCCGUUGUCGUAUUGGUAACGCGUCUCCGUCCUAAGGAGAAGACUGCCGGUUCGAGCCCCGUACGGAACG [G10U A15U C31G G50C U59C],≤ 0.5
5,GUUCCGUUGUCGUAAUGGUCACGCGUCUCCCUCCUAAGGAGAAGACUGCGGGUUCGGGUCCCGUACGGAACG [G10U A20C A57G],0.511
6,GUUCCGUUGUCGUAAUGGUCACGCGUCUCCCUCAUAAGGAGAAGACUGCGGGAGCGAGUCCCGUACGGAACG [G10U A20C C34A U53A U54G],≤ 0.5
7,GUUCCGUUGUCGUAAUGGUAACGCGUCUCCCUCCUAAGGAGAAGACUGCGGGUUCGAGUCCCGUACGGUACG [G10U A69U],0.864
8,GUUCCGUUGUGGUAAUGGUAACGUGUCUCCCUCUUAAGGAGAAGAAUGCGGGUUCGAGUCCCGUACGGAACG [G10U C11G C24U C34U C46A],≤ 0.5
9,GUUCCGUUGUCGUAAUGGUAACGCGUGUCCCUCCUAAGAAGAAGACUGCGGGUUCGAGUCCCGUACAGAACG [G10U C27G G39A G67A],≤ 0.5
10,GUUCCGUUGUCGUAAUGGUAACGCGUCUCCCUCCUAAGGAGAAGACUGCGGGUUCGAGUCCCGUAUGGAACG [G10U C66U],0.794
11,GUUCCGUUGUCAUAAUGGUAACGCGUCUCCCUCCUAAGGAGACGACUGCGGGUUCGAGUCCCGUACGGGACG [G10U G12A A43C A69G],0.566
12,GUUCCGUUGUCGUAAUAGUAACGAGUCUCCCUCCUAAGGAGAAGACUGCGGGUUCGAGUCGCGUACGGAACG [G10U G17A C24A C61G],≤ 0.5
13,GUUCCGUUGUCGUAAUAGUAACGAGUCUCCCUCCUAAGGAGAAGACUGCGGGUUCGAGUCCUGUAUGGAACG [G10U G17A C24A C62U C66U],≤ 0.5
14,GUUCCGUUGUCGUAAUAGUAACGCGUCUGCCUCCUAAGGAGAAGACUGCGGGUUGGAGUUCCGUACGGAACG [G10U G17A C29G C55G C60U],≤ 0.5
15,GUUCCGUUGUCGUAAAGGUAACGCAUCUCCCUCCUAAGGAGAAGACUGUCGGUUCGAGUCCCGUACGGAACG [G10U U16A G25A C49U G50C],≤ 0.5
16,GUUCCGUUGUCGUAAUGGUAACGCGUCUCCCACCUAACGAGAAGACUGCGGGUUCGAGUCCCGCACGGAACG [G10U U32A G38C U64C],≤ 0.5
17,GUUCCGUUGGAGUCAUGGUAACGCGUCUCCCUCAUAAGGAGAAGACUGCGGGUUCGAGUCCCGUACGGAACG [C11A A14C C34A],0.58
18,GUUCCGUUGGAGUGAUGGUAACGCGUCUCCCUCCUAAGGAGAAGACUGCGGGUUCGAGUCCCGUACGGAACG [C11A A14G],0.628
